This series in a line: Toxicity liver stage against HepG2, at 10uM. In kind it is cell-based. On the set-up: test concentration 10 uM, cell line HepG2-A16-CD81EGFP. The following applies: human, HepG2-A16-CD81EGFP cells; read-out: INHIBITION
Summed up:
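Uninfected HepG2-A16-CD81EGFP cells, 3 × 10^3 per well, 1536-well, plated on prespotted compound at 10 μM final, parasite-free screening media added to match infected plates; puromycin 10 μM positive, DMSO 0.5% negative; run in parallel with 48 h PbLuc assay at 37 °C, 5% CO2; viability by CellTiter-Glo luminescence, normalized to controls.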
With `C[C@@H]1CN(C(=O)c2cn(CCN3CCCCC3)nn2)C[C@H](C)O1`, the cytotoxicity at 10 µM was found to be 4.89%.
For `O=C(NCCC1Cc2ccccc2C1)N1CCCC(O)C1` (stereo not given) the value was 22.2%.
Turning to `NC(=O)c1csc(N2CCCC(c3n[nH]c(=O)n3-c3ccccc3)C2)n1` (stereo not given), the cytotoxicity at 10 µM worked out at 8.84%.
For `CCn1nc(C)c2nnn(CC(=O)Nc3ccccc3F)c(=O)c21` the value was 5.37%.
On to `CC(=O)NCC(=O)N1CCn2cc(CN3CCN(C)CC3)nc2C1`, for which the cytotoxicity at 10 µM was -12.4%.
Turning to `CC1COCCN1C(=O)Cc1cc(Cl)c2c(c1)OCCO2` (stereo not given), the cytotoxicity at 10 µM is -4.29%.
In the case of `Cc1nnc2n1CCN(CCCS(=O)(=O)c1ccccc1)C2` it was -11.2%; in that of `COc1cccc(N2CCN(CC(O)c3cc(C)ccc3C)CC2)c1` (stereo not given), 4.91%.
Consider `COC(=O)CN(C)Cc1cc(Br)cs1`, for which the cytotoxicity at 10 µM was -2.45%.
For `O=C(c1ccnnc1)N1C[C@@H](OCC2CCOCC2)[C@H]2OCCC[C@H]21` the value was -4.66%; for `COc1cc(CNC(C)Cn2cccn2)cc2c1OCCO2` (stereo not given), 1.67%; for `Cc1cc(CN2C[C@@H]3CC[C@H]2CN(Cc2[nH]cnc2C)C3)on1`, -2.34%.
In the case of `Cc1nc(NC(=O)c2c(-n3cnnn3)sc3c2CCCC3)sc1C` it was 2.03%; in that of `O=C(c1ccn(-c2ccc(F)cc2)n1)N1CCCC(n2ccnc2)C1` (stereo not given), -16.3%; in that of `Cc1cccc(O[C@H]2COCCN(C3CCOCC3)C2)n1`, 9.09%.
Consider `O=C(N1CCCO1)[C@@]12CCO[C@@H]1CCN(Cc1cccs1)C2`, for which the cytotoxicity at 10 µM was -6.36%.
With `O=C1C[C@@H]2CC[C@H](CN1)N2C(=O)CCc1ccsc1`, the cytotoxicity at 10 µM was -6.06%.
For `CN(C)Cc1ccccc1CN(C)c1ncnc2[nH]ccc12` the value was 8.11%; for `Cn1cc(NC(=O)NC2CCCN(c3ccccc3Cl)C2=O)cn1` (stereo not given), -41.8%; for `CC[C@H]1CN(C(=O)c2cnc(N3CCN(C)CC3)nc2C)CC[C@@]1(C)O`, -4.15%.
Consider `Cc1ncc(C(=O)N2CCCC(C(=O)c3nccn3C)C2)c(O)n1` (stereo not given), for which the cytotoxicity at 10 µM was -2.28%.
On to `Cc1nc(C)c(C(=O)N2CCN(CCOc3ccccc3C)CC2)o1`, for which the cytotoxicity at 10 µM worked out at 1.72%.
Consider `CCCn1nccc1-c1nccnc1CC1CCN(C(C)=O)C1` (stereo not given), for which the cytotoxicity at 10 µM was found to be 1.34%.
`Cc1noc(C)c1CN1CC2(CCN(C(=O)c3ccc[nH]3)C2)CC1=O` (stereo not given): the cytotoxicity at 10 µM was determined as 6.27%.
`Cn1c(SCC2OCCc3ccccc32)n[nH]c1=O` (stereo not given): the cytotoxicity at 10 µM was -5.76%.
Consider `Nc1nc2c(c(NCc3ccc(C(=O)N4CCCC4)cc3)n1)CCCC2`, for which the cytotoxicity at 10 µM was 21.1%.
In the case of `Cc1nn(C)c(Cl)c1C(=O)NCC(c1ccsc1)N(C)C` (stereo not given) it was -10%; in that of `Cc1nc(C(=O)N2CCCC2c2noc(C)n2)c[nH]1` (stereo not given), -4.95%.
In the case of `Cc1ccc(C(=O)N(C)Cc2ccc(Br)o2)c(=O)[nH]1`, the cytotoxicity at 10 µM was determined as 8.6%.
In the case of `CCC(NC(=O)C1CCN(S(C)(=O)=O)CC1)c1ccc(C)c(C)c1` (stereo not given) it was -8.06%.
For the compound `CN(Cc1nc(-c2ccccc2)c[nH]1)C(=O)NCC(=O)NC(C)(C)C`, the cytotoxicity at 10 µM is 13.4%.
Take `NS(=O)(=O)N1CCc2ccc(NC(=O)Cc3ccc(F)cc3)cc21`: the cytotoxicity at 10 µM is -9.06%.
Consider `COC[C@@]12CC[C@@H](N3CCOCC3)C[C@H]1CCN(c1nc(CO)cs1)C2`, for which the cytotoxicity at 10 µM was -3.61%.
Turning to `CN(C)C1COC2(CCN(Cc3ccc4c(c3)OCO4)CC2)C1` (stereo not given), the cytotoxicity at 10 µM was -5.19%.
In the case of `CCOc1cc(C(=O)N2CCCC(c3nc(C)c(C)s3)C2)ccn1` (stereo not given) it was -3.92%; in that of `O=C1CNc2ncnc(Nc3cccc(Cn4cccn4)c3)c2N1`, 19.8%; in that of `O=C(O)c1ccn(-c2cccc(NC(=O)c3ccccc3Cl)c2)n1`, -139%.
For `CNC(=O)[C@@H](C1CC1)N1CCC[C@H]1C(=O)NCC(C)C` the value was -2.45%; for `CCN1CCCC1CNC(=O)Cc1c(-c2ccc(Cl)cc2)n[nH]c1C` (stereo not given), -5.4%; for `CNc1cncc(C2CCCN2S(=O)(=O)c2ccccc2)n1` (stereo not given), -22%.
For `Cc1nc(N2CCN(C)CC2)ncc1C(=O)N1CC[C@](C)(O)[C@H](C)C1`, the cytotoxicity at 10 µM is 1.88%.
Consider `CC(C)(C)Cc1nnc(NCc2ccsc2)o1`, for which the cytotoxicity at 10 µM is -5.36%.
On to `CNC(=O)[C@@H]1[C@@H](c2ccccc2)CN2CCN(Cc3cc(C)no3)C[C@H]12`, for which the cytotoxicity at 10 µM was 5.94%.
With `CNc1nc(N2CCN(Cc3ccsc3)C(CCO)C2)nc2c1CCC2` (stereo not given), the cytotoxicity at 10 µM is 3.96%.
For `O=C(CCc1ccc(C(F)(F)F)cc1)N1CCCS1(=O)=O`, the cytotoxicity at 10 µM came out at 4.37%.
Turning to `Cn1cc(C2CCCN2CCCc2nc(-c3cccs3)no2)cn1` (stereo not given), the cytotoxicity at 10 µM was -6.88%.
Take `CCNc1cc2c(nn1)CCN(C(=O)c1ccc(NC3CC3)nc1)C2`: the cytotoxicity at 10 µM is -12.3%.
Turning to `O=C(NC[C@H]1OC[C@@H](NC(=O)C2CCCC2)[C@@H]1O)c1ccncc1`, the cytotoxicity at 10 µM is 5.45%.
Take `CCn1cc(S(=O)(=O)NC2CCCN(CC3CCCCC3)C2)cn1` (stereo not given): the cytotoxicity at 10 µM is -7.25%.
For `O=C(CN1CCCC1Cn1cncn1)NCCOc1ccc(F)cc1` (stereo not given) the value was -3.56%.
For `OC(CN(Cc1ccccc1)Cc1cscn1)c1cccs1` (stereo not given) the value was 4.74%.
As for `Oc1cc(CN2CCCCC2c2cccnc2)nc2c(F)cccc12` (stereo not given), the cytotoxicity at 10 µM was -6.88%.
`CCc1ccc2c(C3CN(C(C)=O)C3)ncn2c1`: the cytotoxicity at 10 µM is 2.16%.
For the compound `O=C(c1ccc(-c2ccccc2)[nH]c1=O)N1CCN(C2CC2)CC1`, the cytotoxicity at 10 µM was found to be 9.8%.
On to `COc1cc2c(nn1)CCN(Cc1noc(-c3ccccc3)n1)C2`, for which the cytotoxicity at 10 µM is -1.49%.
On to `CC(CC#N)n1ccc(C(F)(F)F)n1` (stereo not given), for which the cytotoxicity at 10 µM was -8.88%.
In the case of `c1ccc2cc(OCCN3CCn4c(nnc4C4CC4)C3)ccc2c1` it was 5.49%.
As to `Cc1ccc(C(=O)NCCCN2CCOCC2)c(Cl)c1`, the cytotoxicity at 10 µM was -12.5%.
As to `O=C(NCC(F)(F)F)C(c1cccnc1)N1CCCC1` (stereo not given), the cytotoxicity at 10 µM came to 2.26%.
Take `COc1ccccc1C(C)CC(=O)N1CCCS1(=O)=O` (stereo not given): the cytotoxicity at 10 µM is -11.6%.
Take `CN(C)[C@@H]1CO[C@H](CNC(=O)CC(C)(C)C)[C@H]1O`: the cytotoxicity at 10 µM was -10.8%.
Take `O=C(c1ncn2c(C3CCN(CC4CC4)CC3)ccnc12)N1CCCC1`: the cytotoxicity at 10 µM was -3%.
Regarding `CN(CCCOc1ccccc1)Cc1nc2c(cnn2C)c(=O)[nH]1`, the cytotoxicity at 10 µM was -3.23%.
On to `Cc1cnn(CCNCc2cc(=O)n3cc(Cl)ccc3n2)c1`, for which the cytotoxicity at 10 µM came to 0.217%.
Turning to `CS(=O)(=O)N1CCO[C@@H]2CN(Cc3ccc(F)cc3)C[C@@H]2C1`, the cytotoxicity at 10 µM turned out to be 4.74%.
Turning to `Cc1ccc(CN(C)C(=O)C(C)n2cncn2)o1` (stereo not given), the cytotoxicity at 10 µM is -3.33%.
Turning to `Nc1nc(Cn2ccnc2-c2cc(CN3CCCC3)cs2)cs1`, the cytotoxicity at 10 µM came out at 1.4%.
In the case of `Cc1n[nH]c(C)c1S(=O)(=O)N1CCC(Oc2cnccn2)CC1` it was 3.15%.
Consider `CC(=O)N1CCC2(CC1)C(=O)N(C)c1c(F)cccc12`, for which the cytotoxicity at 10 µM was -11.2%.
Take `O=C(Cn1cccc2cc(-c3ccc(F)cc3)nc1-2)N1CCC(O)CC1`: the cytotoxicity at 10 µM was -7.74%.

Values taken from ChEMBL document CHEMBL4513216, “Probing the Open Global Health Chemical Diversity Library for Multistage-Active Starting Points for Next-Generation Antimalarials” (ACS Infect Dis, 2020).
